Compound activity from PubChem.
T cruzi growth-1 = T. cruzi proliferation inhibition; AID 624255; 77,000 compounds, 5.9% hits; inhibition, % at 8.34 µM; T. cruzi beta-gal in NIH3T3, GalScreen luminescence, 90 h;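 active means mean inhibition above about 93%, with at least 55% of replicates each passing it, limit read from the data, passing the limit was not always enough; inconclusive means only one of those two conditions holds; inactive means neither condition holds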
IDH1 R132H inh = IDH1 R132H (human) inhibition; O75874; IDH1 R132H reductase, diaphorase/resazurin fluorescence, 60 min; inhibition, % at 10 µM; 70,000 compounds, 0.18% hits; AID 624101; in the data active means inhibition above about 34%; inconclusive means no clear call, values can overlap the other calls; inactive means below about 11%;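 further: 0% = DMSO and 100% = no enzyme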
KDM4C inh = inhibitors of human demethylase GASC-1 KDM4C | 96,000 compounds, 0.15% hits | AID 720574 | inhibition, % at 12.5 µM | GST-KDM4C 2-372, H3K9me3 peptide, LANCE TR-FRET | Q9H3R0;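 active means mean replicate inhibition above about 25%, with at least 55% of replicates also reaching it, limit read from the data, passing the limit was not always enough; inconclusive means only one of those two conditions met; inactive means neither condition met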
Target sequence (Q9H3R0 2-372 limits assumed): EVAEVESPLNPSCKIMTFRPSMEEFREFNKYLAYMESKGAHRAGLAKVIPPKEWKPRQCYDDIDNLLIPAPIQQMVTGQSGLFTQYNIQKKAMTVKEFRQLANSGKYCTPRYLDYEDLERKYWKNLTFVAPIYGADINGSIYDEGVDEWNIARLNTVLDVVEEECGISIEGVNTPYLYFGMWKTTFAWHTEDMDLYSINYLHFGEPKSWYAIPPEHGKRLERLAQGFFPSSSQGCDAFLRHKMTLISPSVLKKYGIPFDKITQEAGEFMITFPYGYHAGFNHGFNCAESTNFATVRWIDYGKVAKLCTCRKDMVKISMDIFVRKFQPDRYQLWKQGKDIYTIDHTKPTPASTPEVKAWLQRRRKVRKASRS
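Material: GST-tagged GASC-1 (JMJD2C) catalytic fragment, aa 2-372. Input: enzyme final amount 10 nM. Medium: HEPES buffer, pH 7.5, plus ascorbate. Reagent: H3K9me3 peptide substrate, Fe(II), 2-oxoglutarate. Doses: single dose. Times: reaction 30 min RT, detection step 1 h RT. Measured by: LANCE TR-FRET. Evaluation: Fall in 671/618 emission ratio as inhibition.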
T cruzi growth-2 = blocks T. cruzi growth in NIH3T3 host cells | shares compounds with T cruzi growth-1 | T. cruzi beta-gal in NIH3T3, GalScreen luminescence, 90 h | inhibition, % at 8.35 µM | 5,600 compounds, 72% hits;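 active means mean replicate inhibition above about 95% and at least 55% of replicates individually reaching it, limit read from the data; inconclusive means only one of the two criteria is met; inactive means neither criterion is met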
T cruzi growth-3 = blocks T. cruzi growth in NIH3T3 host cells; shares compounds with T cruzi growth-1; T. cruzi beta-gal in NIH3T3, GalScreen luminescence, 90 h; inhibition, % at 2.09 µM; 5,600 compounds, 21% hits;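 active means mean inhibition above about 95%, with at least 55% of replicates also reaching it, limit read from the data; inconclusive means meets just one of the two conditions; inactive means meets neither condition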;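 further: plate controls were neutral control median for no effect and positive control median for full effect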
NIH3T3 tox = kills mouse NIH/3T3 fibroblasts; shares compounds with T cruzi growth-1; NIH/3T3 viability, CellTiter-Glo ATP luminescence, 90 h; cytotoxicity (signal decrease), % at 8.35 µM; 5,600 compounds, 14% hits; AID 651742;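 active means mean signal decrease across replicates above about 35% based on untreated-well scatter, with enough replicates individually passing, limit read from the data; inconclusive means no rule stated though some were filed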;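 further: 0% = median of neutral control wells and 100% = median of positive control wells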
NIH3T3 tox 2 = NIH/3T3 (mouse) viability loss | shares compounds with T cruzi growth-1 | NIH/3T3 viability, CellTiter-Glo ATP luminescence, 90 h | inhibition, % at 24.9 µM | 5,600 compounds, 56% hits | AID 651744;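 active means mean loss of cell viability signal at or above a set limit, and enough replicates individually reaching it; inconclusive means meets only the mean limit or only the replicate share; inactive means meets neither condition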;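 further: 0% = median of neutral control wells and 100% = median of positive control wells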
Active calls of the source: *. The entries come from a sample that favours hits as a whole.

For Cn1nc(-c2ccc(NCc3cccnc3)c([N+](=O)[O-])c2)c2ccccc2c1=O the results were IDH1 R132H inh 0.
Screening C[C@@H]1CCCCO[C@H](CN(C)CC2CCCCC2)[C@H](C)CN([C@H](C)CO)C(=O)c2cc(NC(=O)Nc3ccc(C(F)(F)F)cc3)ccc2O1 returned T cruzi growth-1 inconclusive, IDH1 R132H inh -2, T cruzi growth-2 2, T cruzi growth-3 -1, NIH3T3 tox -4 and NIH3T3 tox 2 -2.
For COCC#Cc1ccc([C@H]2[C@@H](CO)N3CCCCN(Cc4cncnc4)C[C@@H]23)cc1 the results were T cruzi growth-1 108*, KDM4C inh 0, T cruzi growth-2 92, T cruzi growth-3 61, NIH3T3 tox 6 and NIH3T3 tox 2 13.
For C[C@H]1CN([C@@H](C)CO)S(=O)(=O)c2ccc(-c3ccncc3)cc2O[C@H]1CN(C)C(=O)Nc1ccc(F)cc1 the results were T cruzi growth-1 92, IDH1 R132H inh 1 and KDM4C inh 0.
C[C@H](CO)N1C[C@H](C)[C@@H](CN(C)Cc2ccc(Oc3ccccc3)cc2)Oc2ccc(NC(=O)Nc3cccc4ccccc34)cc2CC1=O was read as T cruzi growth-1 94, IDH1 R132H inh 0 and KDM4C inh 7.
`Cc1cc(OCc2noc(CSc3ccc(C(F)(F)F)cn3)n2)cc(C)c1Cl` gave IDH1 R132H inh 1.
For C[C@H](CO)N1C[C@H](C)[C@@H](CN(C)Cc2cccnc2)Oc2cc(Br)ccc2S1(=O)=O the results were T cruzi growth-1 111*, KDM4C inh 14, T cruzi growth-2 93, T cruzi growth-3 67, NIH3T3 tox -5 and NIH3T3 tox 2 39*.
`Cc1ccc(-c2nnc(SCC(=O)c3cccc([N+](=O)[O-])c3)n2C)cc1` gave IDH1 R132H inh 1.
For COc1cc(/C=C/CO[C@@H]2O[C@H](CO)[C@@H](O)[C@H](O)[C@H]2O)ccc1O the results were IDH1 R132H inh 0.
C[C@H]1CCCCO[C@@H](CN(C)CC2CCCCC2)[C@@H](C)CN([C@@H](C)CO)C(=O)c2cc(NC(=O)Nc3ccc4c(c3)OCO4)ccc2O1 was read as T cruzi growth-1 99*, KDM4C inh 2, T cruzi growth-2 inconclusive, T cruzi growth-3 109*, NIH3T3 tox 41* and NIH3T3 tox 2 106*.
O=C(C[C@@H]1C[C@H]2c3cc(NC(=O)Nc4ccc(C(F)(F)F)cc4)ccc3O[C@H]2[C@@H](CO)O1)NCc1ccc(Cl)cc1 was read as T cruzi growth-1 inconclusive, IDH1 R132H inh 0, KDM4C inh 0, T cruzi growth-2 100*, T cruzi growth-3 18, NIH3T3 tox 0 and NIH3T3 tox 2 4.
O=C(O)COc1ccc(NC(=O)c2ccccc2-c2ccccc2C(=O)O)cc1 was read as IDH1 R132H inh 1.
`CC(C)C(=O)Nc1ccc2c(c1)C(=O)N(C)[C@H]1CC[C@@H](CC(=O)NCc3ccccc3)O[C@@H]1CO2` gave T cruzi growth-1 27 and KDM4C inh -1.
Cc1ccccc1C(=O)Nc1ccc(OCC(=O)O)cc1 was read as IDH1 R132H inh 0.
For CCC(=O)N(C)C[C@H]1Oc2cc(C#CCN(C)C)ccc2S(=O)(=O)N([C@H](C)CO)C[C@H]1C the results were T cruzi growth-1 66, IDH1 R132H inh 0 and KDM4C inh 3.
For CCc1ccc(OCC(=O)Nc2ccccc2C#N)cc1 the results were IDH1 R132H inh -1.
O=C(C[C@H]1CC[C@@H]2[C@H](COC[C@@H](O)CN2C(=O)Nc2ccc(Cl)c(Cl)c2)O1)NCc1ccc(F)cc1 was read as T cruzi growth-1 63 and KDM4C inh -2.
For CCc1csc(N2[C@@H](C#N)[C@H](c3ccc(-c4ccc(F)cc4)cc3)[C@@H]2CO)n1 the results were T cruzi growth-1 105*, KDM4C inh -2, T cruzi growth-2 102*, T cruzi growth-3 44, NIH3T3 tox 19 and NIH3T3 tox 2 18.
Screening O=C(C[C@H]1C[C@@H]2c3cc(NC(=O)c4ccc5c(c4)OCO5)ccc3O[C@@H]2[C@@H](CO)O1)NCc1ccc(Oc2ccccc2)cc1 returned T cruzi growth-1 148*, IDH1 R132H inh 0, KDM4C inh -1, T cruzi growth-2 111*, T cruzi growth-3 43, NIH3T3 tox 42* and NIH3T3 tox 2 34*.
